Data as given in EPA's CvTdb concentration-time database.
Values joined by “and” are separate entries in the source; they are usually repeats but may differ in a detail not shown here. Identical values can stand only once.

Test system: mouse
Experiment: concentration in blood after dosing; negative times count back from the end of exposure
Conditions: dosed: tert-amyl methyl ether, inhalation, duration: 6 hr, CD-1 (Charles River)
How it was run: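 Points were largely digitised from plot screenshots with WebPlotDigitizer or otherwise copied from tables, and they remain in the units each source reported. They come from published in vivo toxicokinetic studies and two structured collections. Sampling and analytical methods follow each source and were often not reported.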

CCC(C)(C)OC [tertiary amyl methyl ether]
Conditions | concentration in blood [ng/mL]
0.102 h, 100 ppm, male | 239
0.1024 h, 100 ppm, male | 295
0.1031 h, 100 ppm, male | 389
0.1368 h, 500 ppm, male | 3510
0.1371 h, 500 ppm, male | 4130
0.1374 h, 500 ppm, male | 4840
0.1381 h, 500 ppm, male | 6060
0.1502 h, 100 ppm, male | 655
0.1928 h, 2500 ppm, male | 29900
0.1936 h, 2500 ppm, male | 24400
0.3202 h, 500 ppm, male | 2390
0.3841 h, 2500 ppm, male | 24800
0.385 h, 2500 ppm, male | 19700
0.3858 h, 2500 ppm, male | 14700
0.4399 h, 100 ppm, male | 209
0.444 h, 2500 ppm, female | 22700
0.4444 h, 2500 ppm, female | 20100
0.4448 h, 2500 ppm, female | 17200
0.4618 h, 100 ppm, male | 127
0.4629 h, 100 ppm, male | 273
0.8712 h, 500 ppm, male | 37.4
0.8718 h, 500 ppm, male | 1260
0.9575 h, 2500 ppm, male | 15100
0.9591 h, 2500 ppm, male | 4950
0.9832 h, 2500 ppm, female | 10000
1.014 h, 2500 ppm, female | 15500
1.656 h, 100 ppm, male | 2.6
2.039 h, 2500 ppm, male | 5350
2.04 h, 2500 ppm, male | 286
9.736 h, 500 ppm, male | 67.1
9.816 h, 100 ppm, male | 1.38
9.95 h, 2500 ppm, male | 153
17.75 h, 100 ppm, male | 3.94
17.86 h, 2500 ppm, male | 441
57.5 min, 2500 ppm, male | 10000
224 s, 2500 ppm, female | 37500
226 s, 2500 ppm, female | 34900
229 s, 2500 ppm, female | 29400

during exposure
Conditions | concentration in blood
-171 s, 100 ppm, male | 1330 ng/mL
-165 s, 100 ppm, male | 1570 ng/mL
-160 s, 100 ppm, male | 1750 ng/mL
-6 h, 100 ppm, male | 1190 ng/mL
-6 h, 2500 ppm, male | 19400 ng/mL
-5.956 h, 100 ppm, male | 1080 ng/mL
-5.842 h, 100 ppm, male | 1220 ng/mL
-5.755 h, 100 ppm, male | 806 ng/mL
-5.69 h, 500 ppm, male | 7230 ng/mL
-5.688 h, 500 ppm, male | 9580 ng/mL
-5.663 h, 100 ppm, male | 1040 ng/mL
-5.662 h, 100 ppm, male | 1100 ng/mL
-5.642 h, 100 ppm, male | 814 ng/mL
-5.627 h, 2500 ppm, female | 37500 ng/mL
-5.168 h, 500 ppm, male | 7230 ng/mL
-5.167 h, 500 ppm, male | 8960 ng/mL
-5.138 h, 500 ppm, male | 5900 ng/mL
-5.124 h, 100 ppm, male | 780 ng/mL
-5.123 h, 100 ppm, male | 866 ng/mL
-5.122 h, 100 ppm, male | 1090 ng/mL
-5.094 h, 2500 ppm, female | 64100 ng/mL
-5.092 h, 2500 ppm, female | 54400 ng/mL
-5.089 h, 2500 ppm, female | 32500 ng/mL
-5.084 h, 2500 ppm, male | 49400 ng/mL
-5.083 h, 2500 ppm, male | 44300 ng/mL
-5.081 h, 2500 ppm, male | 34600 ng/mL
-5.077 h, 2500 ppm, male | 9690 ng/mL
-5.053 h, 2500 ppm, male | 59500 ng/mL
-4.247 h, 500 ppm, male | 9570 ng/mL
-4.246 h, 500 ppm, male | 11400 ng/mL
-4.245 h, 500 ppm, male | 12000 ng/mL
-4.086 h, 100 ppm, male | 926 ng/mL
-4.061 h, 100 ppm, male | 1220 ng/mL
-4.06 h, 100 ppm, male | 1360 ng/mL
-4.007 h, 2500 ppm, male | 71700 ng/mL
-4.005 h, 2500 ppm, male | 61100 ng/mL
-3.988 h, 2500 ppm, female | 67100 ng/mL
-3.987 h, 2500 ppm, female | 61600 ng/mL
-3.974 h, 2500 ppm, male | 66600 ng/mL
-3.972 h, 2500 ppm, male | 49300 ng/mL
-2.21 h, 500 ppm, male | 33800 ng/mL
-2.166 h, 2500 ppm, male | 78800 ng/mL
-2.165 h, 2500 ppm, male | 72500 ng/mL
-2.164 h, 2500 ppm, male | 66200 ng/mL
-2.159 h, 2500 ppm, female | 96100 ng/mL
-2.144 h, 100 ppm, male | 1310 ng/mL and 1340 ng/mL
-2.142 h, 100 ppm, male | 1570 ng/mL
-2.129 h, 500 ppm, male | 11900 ng/mL
-2.128 h, 500 ppm, male | 13700 ng/mL
-2.127 h, 500 ppm, male | 15500 ng/mL
-2.125 h, 2500 ppm, female | 81400 ng/mL
-2.122 h, 100 ppm, male | 1220 ng/mL
-0.1963 h, 500 ppm, male | 12000 ng/mL
-0.1937 h, 500 ppm, male | 17200 ng/mL
-0.1933 h, 500 ppm, male | 17800 ng/mL
-0.1652 h, 2500 ppm, male | 83400 ng/mL
-0.1636 h, 2500 ppm, male | 73700 ng/mL
-0.1617 h, 2500 ppm, male | 61500 ng/mL
-0.1057 h, 2500 ppm, female | 101000 ng/mL
-0.1034 h, 2500 ppm, female | 86400 ng/mL
-0.1026 h, 2500 ppm, female | 81300 ng/mL
